The values that follow come from article PMC11522000 (Nature Microbiology, 2024).

Each structure is given as a SMILES string. Values joined by “and” are separate entries in the source; they are usually repeats but may differ in a detail not shown here. Equal values may be shown once. “Also recorded” adds a separate entry of the source. Bounds are passed on as bounds.

For one data set, the target named is T1, CpPI(4)K (Cryptosporidium parvum, UniProt Q5CVD3).
T1 sequence (Q5CVD3 1-1114): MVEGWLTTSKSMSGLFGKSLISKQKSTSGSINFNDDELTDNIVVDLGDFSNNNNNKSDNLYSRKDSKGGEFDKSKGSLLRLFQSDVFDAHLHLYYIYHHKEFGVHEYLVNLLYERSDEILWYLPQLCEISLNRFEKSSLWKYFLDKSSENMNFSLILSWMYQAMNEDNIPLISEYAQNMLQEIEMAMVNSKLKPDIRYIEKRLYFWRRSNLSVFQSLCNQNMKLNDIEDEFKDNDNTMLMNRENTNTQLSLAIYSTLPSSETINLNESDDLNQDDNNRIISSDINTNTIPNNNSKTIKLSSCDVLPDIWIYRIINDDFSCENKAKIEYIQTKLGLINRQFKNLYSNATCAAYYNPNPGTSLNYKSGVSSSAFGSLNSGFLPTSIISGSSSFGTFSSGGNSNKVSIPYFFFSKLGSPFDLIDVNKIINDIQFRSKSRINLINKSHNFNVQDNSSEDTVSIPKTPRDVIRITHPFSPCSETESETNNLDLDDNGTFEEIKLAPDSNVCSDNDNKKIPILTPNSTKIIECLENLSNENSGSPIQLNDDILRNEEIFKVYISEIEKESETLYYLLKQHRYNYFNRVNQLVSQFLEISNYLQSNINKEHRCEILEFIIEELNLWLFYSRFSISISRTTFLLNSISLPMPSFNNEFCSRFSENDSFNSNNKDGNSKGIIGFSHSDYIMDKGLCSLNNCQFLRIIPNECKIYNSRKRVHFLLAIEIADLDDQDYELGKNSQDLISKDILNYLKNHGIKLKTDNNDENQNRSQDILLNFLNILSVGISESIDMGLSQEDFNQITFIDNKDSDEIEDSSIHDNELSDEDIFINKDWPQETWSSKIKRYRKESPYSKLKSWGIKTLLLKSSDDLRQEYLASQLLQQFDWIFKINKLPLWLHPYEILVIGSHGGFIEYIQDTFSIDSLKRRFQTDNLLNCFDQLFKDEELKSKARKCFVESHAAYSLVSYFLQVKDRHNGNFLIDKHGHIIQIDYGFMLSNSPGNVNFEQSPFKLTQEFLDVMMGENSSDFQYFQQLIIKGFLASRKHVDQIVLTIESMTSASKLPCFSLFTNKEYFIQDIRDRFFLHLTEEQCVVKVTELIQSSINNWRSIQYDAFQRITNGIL
The experiment in a line: PI. Format: biochemical, C. parvum. Conditions: CpPI(4)K IC50, 3 μM ATP. In short, it runs like this: (§1)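 Enzyme was pre-incubated with compound for 5 min at room temperature. The reaction was started with substrate mix at twice final strength (PI, ATP, Tris-HCl pH 7.5, DTT, 0.05% Triton X-100, MnCl2) and run 50 min at room temperature. ADP was measured by ADP-Glo luminescence. IC50s came from in-plate duplicate 10-point 3-fold dilutions, with DMSO and reference-inhibitor controls. The C. parvum enzymes (wild type and mutants) were full-length proteins expressed from baculovirus in Sf21 cells.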

In a further data set the target is HsPI(4)K (Homo sapiens, UniProt Q9UBF8). The data set is described as follows: PI. The class given is biochemical. The following applies: for IC50: HsPI(4)K IC50, 3 μM ATP.
HsPI(4)K, sequence (Q9UBF8 523-816 limits assumed): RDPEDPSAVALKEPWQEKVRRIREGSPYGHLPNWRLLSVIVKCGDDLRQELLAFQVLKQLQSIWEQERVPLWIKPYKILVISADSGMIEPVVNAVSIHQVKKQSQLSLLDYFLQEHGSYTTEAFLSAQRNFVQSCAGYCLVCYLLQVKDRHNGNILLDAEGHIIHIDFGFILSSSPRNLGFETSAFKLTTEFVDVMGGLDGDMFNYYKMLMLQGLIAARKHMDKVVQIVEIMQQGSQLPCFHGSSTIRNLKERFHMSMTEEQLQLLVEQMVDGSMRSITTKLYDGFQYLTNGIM
A further data set concerns CpPI(4)K::Y705A:Y907A. The experiment in a line: PI. Format: biochemical, C. parvum. In short, it runs like this:
as §1

The subject of another data set is HepG2. The data set is described as follows: Cytotoxicity assay. Format: cell-based, human.
The nature of data set [1]: MDCK Low Efflux permeability. Format: in vitro ADME. The following applies: dog.
A short description of data set [2]: Liver microsomes metabolic stability. The class given is in vitro ADME. The following applies: mouse. In short, it runs like this: (§2)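 Test compound was incubated with liver microsomes or hepatocytes of each species, and parent depletion was quantified by LC-MS/MS. From this, in vitro half-life and intrinsic clearance were derived, along with predicted metabolic clearance and hepatic extraction ratio.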

Data set [3] is described as follows: Liver microsomes metabolic stability. Format: in vitro ADME. Conditions: rat. The essentials:
as §2
Background: Liver microsomes are vesicles of endoplasmic reticulum, rich in cytochrome P450 enzymes.

Data set [4] in a line: Liver microsomes metabolic stability. The class given is in vitro ADME. Conditions: dog. The essentials:
as §2

Another data set is described as follows: Plasma stability. The class given is in vitro ADME. The following applies: rat. The essentials: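 Test compound was added to plasma and incubated at 37 °C in a shaking water bath, with samples taken at sequential timepoints. Samples were quenched with ice-cold acetonitrile and analysed by LC-MS/MS, and half-life was calculated from the depletion rate.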
For a further data set, the target named is CYP3A4 (Homo sapiens, UniProt P08684). The experiment in a line: CYP3A4 time-dependent inhibition. The class given is in vitro ADME.
CYP3A4, sequence (P08684 whole entry): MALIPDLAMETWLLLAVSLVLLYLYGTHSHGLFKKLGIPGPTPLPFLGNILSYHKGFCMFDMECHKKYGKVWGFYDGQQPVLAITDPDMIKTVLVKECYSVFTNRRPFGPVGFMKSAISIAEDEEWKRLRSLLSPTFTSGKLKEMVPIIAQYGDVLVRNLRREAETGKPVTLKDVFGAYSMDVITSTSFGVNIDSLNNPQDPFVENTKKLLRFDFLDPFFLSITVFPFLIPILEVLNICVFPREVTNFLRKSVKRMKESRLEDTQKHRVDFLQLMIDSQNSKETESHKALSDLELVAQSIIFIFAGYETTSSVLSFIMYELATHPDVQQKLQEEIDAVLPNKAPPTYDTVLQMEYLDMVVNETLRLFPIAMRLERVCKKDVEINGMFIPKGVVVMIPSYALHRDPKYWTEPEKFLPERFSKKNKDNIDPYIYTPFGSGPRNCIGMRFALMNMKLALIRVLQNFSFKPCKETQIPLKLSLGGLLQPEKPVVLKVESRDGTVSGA
For the next data set, the system named is CYP3A4 / 1A2 / 2B6. The experiment in a line: CYP3A4 / 1A2 / 2B6 hepatocyte induction assay. Format: in vitro ADME.
A further data set has as its target hERG (Homo sapiens, UniProt Q12809). The experiment in a line: hERG binding assay. In short, it runs like this:
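Binding was measured in hERG-expressing HEK293 cells. Concentration-response curves were typically 6-point, spanning 0.37 to 30.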

In the next data set the target is hERG potassium channel (Homo sapiens, UniProt Q12809). The experiment in a line: hERG Q-Patch. Format: cell-based. The essentials: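 hERG potassium current was recorded at near-physiological temperature in stably transfected mammalian cells expressing hERG. The test compound was applied as a 4-point dose response spanning 1–30.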
hERG potassium channel, sequence (Q12809 whole entry): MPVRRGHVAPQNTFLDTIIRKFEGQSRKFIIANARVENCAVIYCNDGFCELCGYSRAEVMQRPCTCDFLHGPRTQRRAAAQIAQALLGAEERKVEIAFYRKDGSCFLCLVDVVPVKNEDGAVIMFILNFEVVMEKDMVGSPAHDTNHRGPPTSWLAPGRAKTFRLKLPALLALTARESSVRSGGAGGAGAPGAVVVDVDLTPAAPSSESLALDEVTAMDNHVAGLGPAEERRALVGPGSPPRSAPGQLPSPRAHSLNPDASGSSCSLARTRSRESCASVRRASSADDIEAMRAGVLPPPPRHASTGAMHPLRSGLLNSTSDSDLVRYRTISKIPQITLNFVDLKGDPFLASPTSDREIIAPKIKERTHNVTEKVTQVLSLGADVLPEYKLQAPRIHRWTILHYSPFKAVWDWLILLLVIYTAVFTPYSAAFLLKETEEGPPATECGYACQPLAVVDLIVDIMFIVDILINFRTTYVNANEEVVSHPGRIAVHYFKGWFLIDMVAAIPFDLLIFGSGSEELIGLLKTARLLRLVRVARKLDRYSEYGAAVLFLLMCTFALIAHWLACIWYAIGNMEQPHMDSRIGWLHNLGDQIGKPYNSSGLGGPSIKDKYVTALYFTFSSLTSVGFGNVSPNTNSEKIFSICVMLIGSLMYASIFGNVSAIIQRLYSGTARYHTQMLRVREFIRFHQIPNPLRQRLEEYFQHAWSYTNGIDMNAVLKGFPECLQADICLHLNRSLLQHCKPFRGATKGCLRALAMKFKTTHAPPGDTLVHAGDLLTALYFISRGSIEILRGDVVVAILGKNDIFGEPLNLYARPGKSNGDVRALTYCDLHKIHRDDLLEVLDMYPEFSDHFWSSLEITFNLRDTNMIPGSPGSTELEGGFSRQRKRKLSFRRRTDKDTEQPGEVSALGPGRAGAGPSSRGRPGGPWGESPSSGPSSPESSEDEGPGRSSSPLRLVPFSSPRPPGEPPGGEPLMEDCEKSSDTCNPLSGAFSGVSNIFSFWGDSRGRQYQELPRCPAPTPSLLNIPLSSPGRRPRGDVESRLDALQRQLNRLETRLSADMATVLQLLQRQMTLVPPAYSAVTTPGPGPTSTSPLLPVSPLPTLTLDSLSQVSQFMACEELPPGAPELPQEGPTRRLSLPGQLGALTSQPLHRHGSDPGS
Data set [5] relates to Salmonella typhimurium strains TA98 and TA100. The data set is described as follows: Mini-Ames. The essentials: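 Histidine-auxotrophic S. typhimurium TA98 and TA100 were exposed to test compound with and without rat liver S9.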
Data set [6] concerns human peripheral blood lymphocytes. The experiment in a line: In vitro human lymphocyte. Conditions: EDI048: near cytotoxic concentrations. Format: cell-based. The essentials:
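Lymphocytes came from pooled blood of two donors. The assay was run under GLP and OECD guidelines, and micronuclei were scored on slides by fluorescence microscopy.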

The subject of data set [7] is C. parvum. The data set is described as follows: Mouse efficacy study. The class given is in vivo, C57BL/6 IFN-γ-knockout mice. Conditions: for log reduction in faecal oocyst shedding / log reduction in oocyst shedding: IFN-γ KO mouse, 5 days; for log reduction in faecal oocyst shedding: 10 mg kg^−1 oral.
Data set [8] has as its system C. parvum. The data set is described as follows: Host cell invasion assay. Format: cell-based, Cryptosporidium parvum. Conditions: HCT-8, 3 h; EDI048 and KDU731 20 µM, wiskostatin 11.3 µM. The essentials: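 HCT-8 monolayers were 95–100% confluent. Compounds were added at twice the final concentration 1 h before infection with 50,000 primed oocysts per well. Plates were kept 3 h at 37 °C, 5% CO2, then washed with PBS-0.1% Tween 20, fixed in 4% PFA for 15 min at room temperature, permeabilized with 0.25% Triton X-100 and blocked in 4% BSA. Vacuoles were stained with fluorescein-VVL and nuclei with Hoechst, then imaged.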

hERG, sequence (Q12809 whole entry): as above

Regarding `CN(C(=O)c1ccn2ncc(-c3ccc(C(N)=O)cc3)c2c1)c1ccc(C#N)cn1` [KDU731, 3–(4-carbamoylphenyl)-N-(5-cyanopyridin-2-yl)-N-methylpyrazolo [1,5-a]pyridine-5-carboxamide, reference compound], the IC50 against CpPI(4)K was 17 ± 8 nM; at HsPI(4)K, 1930 ± 1080 nM; at hERG, > 30000 nM; against hERG potassium channel it was 23000 nM. Moreover, in the data set on CpPI(4)K::Y705A:Y907A, the “loss of potency against CpPI(4)K::Y705A:Y907A mutant compared with wild-type” value is listed as 35–200 ×. Also, the “SI (selectivity index) HepG2 CC50 / C. parvum EC50 ratio” value with HepG2 is > 100. In addition, the Papp A→B in [1] is 12.1 ×10⁻⁶ cm/s. Moreover, the “Microsomal ER” value turned out to be 48% in data set [2], 47% in data set [3] and 67% in data set [4]. In addition, the figures for the “microsomal CLint” value in data set [2], in [3] and in [4] were 50 µL/min/mg, 29 µL/min/mg and 36 µL/min/mg, respectively. Also, in the data set “Plasma stability”, the half-life was > 120 min. Also, on CYP3A4, the “Time dependent inhibition 3A4” value is “Negative”. Further, the “CYP3A4 / 1A2 / 2B6 hepatocyte induction assay” value in the data set on CYP3A4 / 1A2 / 2B6 is “Non-inducer”. In data set [5], the Mini-AMES entry is recorded as “Negative”. Also, in data set [6], the “In vitro Human lymphocyte MN induction” value was “induce micronuclei; also recorded: Positive”. In addition, the “log reduction in faecal oocyst shedding” value in the data set on C. parvum [7] is ~ 3 log. Also, in the data set with C. parvum [7] (i.v. 1 mg kg^−1, exposure similar to oral), the “effect of intravenous injection on parasite load” value is “negligible effects on the parasite load”. The sporozoite invasion entry with C. parvum [8] is “inactive”.

In the case of `CNC(=O)c1ccc(-c2cnn3ccc(C(=O)N(C)c4ccc(Cl)c(C(=O)OC)c4)cc23)cc1` [EDI048, methyl 2-chloro-5-(N-methyl-3-(4-(methylcarbamoyl)phenyl)pyrazolo[1,5-a]pyridine-5-carboxamido)benzoate], the half-inhibitory concentration (IC50) at CpPI(4)K was 4 ± 2 nM; at HsPI(4)K, 1030 ± 470 nM; on hERG, > 30000 nM; at hERG potassium channel it was 8300 nM. Also, the “selectivity for Cryptosporidium PI(4)K over HsPI(4)K” value on HsPI(4)K is > 300 fold and 300 fold. Further, the “loss of potency against CpPI(4)K::Y705A:Y907A mutant compared with wild-type” value with CpPI(4)K::Y705A:Y907A is given as 35–200 ×. The “SI (selectivity index) HepG2 CC50 / C. parvum EC50 ratio” value with HepG2 is > 100. For the same compound, in the data set with HepG2 (human, HepG2 cells (ATCC CRL-10741)), the selectivity ratio at 96 h is > 500. Further, the CC50 in the data set on HepG2 (read-out: HepG2 CC50, 96 h) is 28100 nM. This compound also yielded a Papp A→B in [1] of 9.71 ×10⁻⁶ cm/s. Further, the “Microsomal ER” value was 93% in [2], 96% in [3] and 94% in [4]. Besides, the microsomal CLint in data set [2] (liver microsomes) is > 700 µL/min/mg; in [3] (liver microsomes), > 700 µL/min/mg; in data set [4] (liver microsomes), 271 µL/min/mg. Further, the half-life in the data set “Plasma stability” was 11.6 min. The “Time dependent inhibition 3A4” value at CYP3A4 is “Weak positive”. The same compound came in with a KI (inactivation) on CYP3A4 (human) of 2100 nM. In addition, the “CYP3A4 / 1A2 / 2B6 hepatocyte induction assay” value in the data set on CYP3A4 / 1A2 / 2B6 was “Non-inducer”. For the same compound, in data set [5], the Mini-AMES entry is “Negative”. The “In vitro Human lymphocyte MN induction” value in data set [6] is “Positive^d”. Also, the “log reduction in oocyst shedding” value with C. parvum [7] (1 mg kg^−1 oral once daily) came to 0.3 log; in the data set with C. parvum [7] (3 mg kg^−1 oral once daily) it was 1.1 log. Besides, the “log reduction in faecal oocyst shedding” value with C. parvum [7] is > 3 log and 3.1 log. For the same compound, the sporozoite invasion entry with C. parvum [8] was “inactive; also recorded: does not affect sporozoite invasion”.

The IC50 is the concentration needed to halve the response being measured. A high value points to lower potency. As usually defined, the Papp A→B is the apparent permeability from the apical to the basolateral side of a cell layer. A lower Papp A→B goes with slow passage. The term microsomal CLint denotes the capacity of the preparation to metabolise the compound, expressed as a volume cleared per time. Lower therefore signals slow turnover. In general, half-life refers to the time needed for the level to fall by half in the phase considered. As a reminder, the CC50 is the concentration that lowers cell viability or growth by half.
